pIC50: −log10 of the molar value. Converted amounts (≈) assume the structure as drawn.
Tests used:
[1] = tested on: Staphylococcus aureus; assay: Antibacterial activity against Staphylococcus aureus ATCC 29213 after 24 hrs by browth microdilution assay; format: functional; details: ATCC 29213, 24 h
Procedure, shortened: (§1)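 Broth microdilution per CLSI. Colonies suspended in 0.9% saline and adjusted to McFarland 0.5. Compounds dissolved in DMSO, diluted with distilled water to 100, 50, 25, 12.5, 6.25 and 3.125 µg/ml, with DMSO as negative control. Gentamycin (Gram-negative) and amikacin (Gram-positive) served as reference drugs. Incubation at 37 °C for 24 h. MIC taken as the lowest concentration preventing visible growth.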

[2] = tested on: Staphylococcus aureus (ATCC 25923); assay: Antibacterial activity against Staphylococcus aureus ATCC 25923 after 24 hrs by browth microdilution assay; details: ATCC 25923, 24 h
[3] = tested on: Staphylococcus epidermidis; assay: Antibacterial activity against Staphylococcus epidermidis ATCC 12228 after 24 hrs by browth microdilution assay; format: functional; details: ATCC 12228, 24 h; procedure, shortened: as §1
[4] = tested on: Enterococcus faecalis; assay: Antibacterial activity against Enterococcus faecalis ATCC 29212 after 24 hrs by browth microdilution assay; format: functional; details: ATCC 29212, 24 h; procedure, shortened: as §1
[5] = tested on: Enterobacter cloacae; assay: Antibacterial activity against Enterobacter cloacae ATCC 13047 after 24 hrs by browth microdilution assay; format: functional; details: ATCC 13047, 24 h; procedure, shortened: as §1
[6] = tested on: MCF7; assay: Cytotoxicity against human MCF7 after 24 hrs by MTT assay; format: functional, cell-based; details: MCF7, 24 h
Procedure, shortened: (§2)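 Cells grown in MEM with 10% FBS and 1% glutamine at 5% CO2, seeded at 1.0×10^4 cells. Exposed to compounds at 1–100 µM in medium containing 0.1% DMSO for 24 h at 37 °C. MTT (1 mg/ml) added for 5 h at 37 °C, then DMSO added and absorbance read at 540 nm. Run in triplicate; IC50 determined.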

[7] = tested on: HeLa; assay: Cytotoxicity against human HeLa after 24 hrs by MTT assay; format: functional, cell-based; procedure, shortened: as §2
[8] = tested on: Proteus vulgaris; assay: Antibacterial activity against Proteus vulgaris ATCC 13315 after 24 hrs by browth microdilution assay; format: functional; details: ATCC 13315, 24 h; procedure, shortened: as §1
[9] = tested on: MCF7; assay: Cytotoxicity against human MCF7 after 48 hrs by MTT assay; format: functional, cell-based; details: MCF7, 48 h
Procedure, shortened: (§3)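 MCF-7 cells in MEM with 10% FBS at 5% CO2 were exposed to compounds (1–100 µM, 0.1% DMSO vehicle) for 48 or 72 h before MTT read-out. IC50 values came from the MTT assay.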

[10] = tested on: Pseudomonas aeruginosa; assay: Antibacterial activity against Pseudomonas aeruginosa ATCC 27853 after 24 hrs by browth microdilution assay; format: functional; details: ATCC 27853, 24 h; procedure, shortened: as §1
[11] = tested on: Escherichia coli; assay: microbe, parasite or virus in culture; details: ATCC 25922, 24 h
[12] = tested on: MCF7; assay: Cytotoxicity against human MCF7 after 72 hrs by MTT assay; format: functional, cell-based; details: MCF7, 72 h; procedure, shortened: as §3
[13] = tested on: Candida tropicalis; assay: Antifungal activity against Candida tropicalis ATCC 20336 after 48 hrs by browth microdilution assay; format: functional; details: ATCC 20336, 48 h
Procedure, shortened: (§4)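 Yeast colonies suspended in 0.9% saline and adjusted to McFarland 0.5, then tested by CLSI broth microdilution. Compounds in DMSO, diluted with distilled water to 3.125–100 µg/ml, with DMSO as negative control and nystatin as reference. Incubation at 37 °C, read after 48 h. MIC is the lowest concentration with no visible growth.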

[14] = tested on: Pichia kudriavzevii; assay: Antifungal activity against Candida krusei ATCC 6268 after 48 hrs by browth microdilution assay; format: functional; details: ATCC 6268, 48 h; procedure, shortened: as §4
[15] = tested on: Nakaseomyces glabratus; assay: Antifungal activity against Candida glabrata ATCC 32554 after 48 hrs by browth microdilution assay; format: functional; details: ATCC 32554, 48 h; procedure, shortened: as §4
[16] = tested on: Candida albicans; assay: Antifungal activity against Candida albicans ATCC 90028 after 48 hrs by browth microdilution assay; format: functional; details: ATCC 90028, 48 h; procedure, shortened: as §4

Row | MIC [1] | MIC [2] | MIC [3] | MIC [4] | MIC [5] | MIC [8] | MIC [10] | MIC [11] | MIC [13] | MIC [14] | MIC [15] | MIC [16] | SMILES | pIC50 [6] | pIC50 [7] | pIC50 [9] | pIC50 [12]
1 |  |  |  |  | 50 mg/L (≈ 126 µM) | 50 mg/L (≈ 126 µM) | 25 mg/L (≈ 62.8 µM) | 25 mg/L (≈ 62.8 µM) |  |  |  |  | O=C(NC(=S)Nc1nc2cc(Br)ccc2s1)c1cccs1 | 4.62 | 4.33 | 4.81 | 4.92
2 | 50 mg/L (≈ 140 µM) |  | 50 mg/L (≈ 140 µM) | 50 mg/L (≈ 140 µM) | 50 mg/L (≈ 140 µM) | 50 mg/L (≈ 140 µM) | 50 mg/L (≈ 140 µM) |  | 50 mg/L (≈ 140 µM) | 50 mg/L (≈ 140 µM) | 50 mg/L (≈ 140 µM) | 25 mg/L (≈ 69.8 µM) | CCCC(=O)NC(=S)Nc1nc2cc(Br)ccc2s1 | 4.34 | 4.22 |  | 
3 | 50 mg/L (≈ 170 µM) |  | 50 mg/L (≈ 170 µM) | 50 mg/L (≈ 170 µM) |  |  |  |  | 50 mg/L (≈ 170 µM) | 50 mg/L (≈ 170 µM) | 50 mg/L (≈ 170 µM) | 20 mg/L (≈ 67.9 µM) | CCCC(=O)NC(=S)Nc1nc2cc(N)ccc2s1 | 4.35 |  |  | 
4 |  |  |  |  | 50 mg/L (≈ 149 µM) | 25 mg/L (≈ 74.7 µM) | 50 mg/L (≈ 149 µM) | 20 mg/L (≈ 59.8 µM) | 25 mg/L (≈ 74.7 µM) | 25 mg/L (≈ 74.7 µM) | 20 mg/L (≈ 59.8 µM) | 25 mg/L (≈ 74.7 µM) | Nc1ccc2sc(NC(=S)NC(=O)c3cccs3)nc2c1 | 4.55 | 4.25 |  | 
5 | 25 mg/L (≈ 62.3 µM) | 50 mg/L (≈ 125 µM) | 25 mg/L (≈ 62.3 µM) | 50 mg/L (≈ 125 µM) | 50 mg/L (≈ 125 µM) | 50 mg/L (≈ 125 µM) | 50 mg/L (≈ 125 µM) | 25 mg/L (≈ 62.3 µM) | 25 mg/L (≈ 62.3 µM) | 50 mg/L (≈ 125 µM) | 25 mg/L (≈ 62.3 µM) | 50 mg/L (≈ 125 µM) | O=C(NC(=S)Nc1nc2cc(Br)ccc2s1)N1CCOCC1 | 4.74 | 4.41 | 4.69 | 5.16
6 | 25 mg/L (≈ 68 µM) | 20 mg/L (≈ 54.4 µM) | 10 mg/L (≈ 27.2 µM) | 10 mg/L (≈ 27.2 µM) | 15 mg/L (≈ 40.8 µM) | 20 mg/L (≈ 54.4 µM) | 25 mg/L (≈ 68 µM) | 15 mg/L (≈ 40.8 µM) | 5 mg/L (≈ 13.6 µM) | 20 mg/L (≈ 54.4 µM) | 5 mg/L (≈ 13.6 µM) | 15 mg/L (≈ 40.8 µM) | O=C(NC(=S)Nc1nc2cc([N+](=O)[O-])ccc2s1)N1CCOCC1 | 4.51 | 4.26 |  | 
7 |  |  |  |  |  |  |  |  |  |  |  |  | O=C(NC(=S)Nc1nc2ccccc2s1)c1ccc([N+](=O)[O-])cc1 | 4.47 | 4.20 |  | 
8 | 25 mg/L (≈ 69.8 µM) | 15 mg/L (≈ 41.9 µM) | 20 mg/L (≈ 55.8 µM) | 50 mg/L (≈ 140 µM) | 25 mg/L (≈ 69.8 µM) | 15 mg/L (≈ 41.9 µM) | 20 mg/L (≈ 55.8 µM) | 20 mg/L (≈ 55.8 µM) | 50 mg/L (≈ 140 µM) | 50 mg/L (≈ 140 µM) | 15 mg/L (≈ 41.9 µM) | 25 mg/L (≈ 69.8 µM) | O=C(NC(=S)Nc1nc2cc([N+](=O)[O-])ccc2s1)c1ccccc1 | 4.38 | 4.12 |  | 
9 | 50 mg/L (≈ 134 µM) | 50 mg/L (≈ 134 µM) | 50 mg/L (≈ 134 µM) | 50 mg/L (≈ 134 µM) | 25 mg/L (≈ 66.9 µM) | 25 mg/L (≈ 66.9 µM) | 50 mg/L (≈ 134 µM) | 25 mg/L (≈ 66.9 µM) | 25 mg/L (≈ 66.9 µM) | 50 mg/L (≈ 134 µM) | 50 mg/L (≈ 134 µM) | 50 mg/L (≈ 134 µM) | Nc1ccc2sc(NC(=S)NC(=O)c3ccc([N+](=O)[O-])cc3)nc2c1 | 4.48 | 4.20 |  | 
10 | 50 mg/L (≈ 114 µM) | 50 mg/L (≈ 114 µM) | 50 mg/L (≈ 114 µM) | 50 mg/L (≈ 114 µM) |  |  |  |  | 50 mg/L (≈ 114 µM) | 50 mg/L (≈ 114 µM) | 50 mg/L (≈ 114 µM) | 50 mg/L (≈ 114 µM) | O=C(NC(=S)Nc1nc2cc(Br)ccc2s1)c1ccc([N+](=O)[O-])cc1 | 4.49 | 4.25 |  | 
11 |  |  |  |  |  |  |  |  | 50 mg/L (≈ 179 µM) | 25 mg/L (≈ 89.5 µM) | 50 mg/L (≈ 179 µM) | 20 mg/L (≈ 71.6 µM) | CCCC(=O)NC(=S)Nc1nc2ccccc2s1 | 4.44 | 4.25 |  | 

Row | SMILES | MIC [1] | MIC [2] | MIC [3] | MIC [4] | MIC [5] | MIC [8] | MIC [10] | MIC [11] | MIC [13] | MIC [14] | MIC [15] | MIC [16] | pIC50 [6] | pIC50 [7] | pIC50 [9] | pIC50 [12]
12 | NCC[C@H](O)C(=O)N[C@@H]1C[C@H](N)[C@@H](O[C@H]2O[C@H](CN)[C@@H](O)[C@H](O)[C@H]2O)[C@H](O)[C@H]1O[C@H]1O[C@H](CO)[C@@H](O)[C@H](N)[C@H]1O [AMIKACIN] | 2 mg/L (≈ 3.42 µM) | 2 mg/L (≈ 3.42 µM) | 0.5 mg/L (≈ 0.854 µM) | 4 mg/L (≈ 6.83 µM) |  |  |  |  |  |  |  |  |  |  |  | 

Source: ChEMBL document CHEMBL1157014, “Synthesis, characterization and biological evaluation of some thiourea derivatives bearing benzothiazole moiety as potential antimicrobial and anticancer agents” (Eur J Med Chem, 2010)
